This is an account of results in ChEMBL document CHEMBL1146084, “Discovery of orally efficacious melanin-concentrating hormone receptor-1 antagonists as antiobesity agents. Synthesis, SAR, and biological evaluation of bicyclo[3.1.0]hexyl ureas” (J Med Chem, 2006).

In general, AUC(0-t) refers to the area under the concentration-time curve up to a stated or last time point. One may read the Ki as a measure of affinity in units of concentration, obtained from inhibition or displacement. For orientation: Kp means tissue or fluid exposure divided by exposure in the circulation. The AUC is concentration integrated over time. By inhibition is commonly meant how much of the control response was suppressed. The term half-life denotes the time in which the quantity being followed falls by half.

Calls of active or inactive are those of the source. The rule behind the calls is not given here.

Data set [1] deals with Mus musculus. Nature of the data set: Reduction of food intake in orally dosed C57BL/6N DIO mouse after 2 hrs at 30 mg/kg relative to control. The arrangement: Activity: scale not given: the % may be the effect or the level left. In kind it is functional. The conditions noted are these: route oral. The method in brief:
(§1)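 Male C57Bl/6NCrl:BR mice made obese on a 45%-fat diet, individually housed, 12 h light/dark, 22 °C; acclimated to oral 20% hydroxypropyl-β-cyclodextrin vehicle for 2-3 days. Single oral 30 mg/kg dose in 20% HPβCD; food intake weighed to 0.01 g at 2, 6 and 24 h, expressed as % of vehicle ± SEM.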

Data set [2] has as its system Mus musculus. Nature of the data set: Reduction of food intake in orally dosed C57BL/6N DIO mouse after 24 hrs at 30 mg/kg relative to control. In kind it is functional. Particulars: for Food intake (% of vehicle control): route oral. The method in brief:
as §1

The nature of data set [3]: (§2) AUC (0-6h) in rat at 10 mg/kg, po. In kind it is ADME, organism-based, Plasma. The arrangement: time < 6 hr, dose 10 mg/kg, route oral. The conditions noted are these: plasma.
For data set [4], the target named is T1, Melanin-concentrating hormone receptor 1 (Homo sapiens, UniProt Q99705). Briefly: Displacement of [125I]MCH from human MCHR1 expressed in CHO cell. Format: cell-based.
The subject of data set [5] is Mus musculus. Briefly: Reduction of food intake in orally dosed C57BL/6N DIO mouse after 6 hrs at 30 mg/kg relative to control. In kind it is functional. The conditions noted are these: route oral. The method in brief: as §1
Data set [6] deals with Melanin-concentrating hormone receptor 1 (Mus musculus) (UniProt Q8JZL2). Briefly: Receptor occupancy ex vivo by displacement of [125I]S36057 binding from MCHR1 in C57BL/6N mouse brain after 6 hrs at 30 mg/kg, po. Format: functional, organism-based. The arrangement: dose 30 mg/kg. The method in brief: (§3)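 Male C57Bl/6NCrl:BR mice given vehicle (HPβCD) or compound orally; killed by CO2 at 6 or 24 h post-dose (chronic studies: 24 h after last daily dose, n = 3/group). 16 µm frozen caudate putamen sections incubated 30 min at room temperature with 700 pM [125I]-S36057 in MCH-R1 binding buffer; 1 µM MCH defines nonspecific binding. Phosphorimager quantitation; % inhibition versus vehicle.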
(In a radioligand displacement assay an active substance lowers the binding of a labelled ligand.)

Data set [7] in a line: (§4) AUC (0-24h) in rat at 10 mg/kg, po. Format: ADME, organism-based, Plasma. Particulars: plasma. Also on record: time < 24 hr, dose 10 mg/kg, route oral.
Data set [8] addresses T1, Melanin-concentrating hormone receptor 1. Briefly: Inhibition of MCH-mediated calcium influx in CHO cells expressing human MCHR1 by FLIPR assay. In kind it is functional, cell-based. The method in brief: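 After two washes, treated with vehicle (buffer, 2% DMSO) or compound, then stimulated with 30 nM MCH; intracellular Ca²⁺ change read by FLIPR.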
Data set [9] in a line: Ratio of drug level in brain against plasma in rat after 6 hrs at 10 mg/kg, po. Also on record: dose 10 mg/kg, route oral. In kind it is ADME, organism-based.
Data set [10] concerns Rattus norvegicus. The data set is described as §4. In kind it is ADME, organism-based, Plasma. Also on record: time < 24 hr, dose 10 mg/kg, route oral. Particulars: in vivo, 24 h.
The target in data set [11] is Melanin-concentrating hormone receptor 1 (Mus musculus) (UniProt Q8JZL2). Particulars: C57BL/6N, Brain, 10 mg/kg.
The target is the same in data set [12]. Briefly: Receptor occupancy ex vivo by displacement of [125I]S36057 binding from MCHR1 in C57BL/6N mouse brain after 24 hrs at 30 mg/kg, po. In kind it is functional, organism-based. The arrangement: dose 30 mg/kg. The procedure, abridged:
as §3

For data set [13], the system named is Mus musculus. Briefly: Reduction of cumulative food intake in C57BL/6N DIO mouse relative to control after 5 days at 30 mg/kg, po. In kind it is functional. The procedure, abridged: (§5)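 DIO male C57Bl/6NCrl:BR mice (45%-fat diet, individually housed), acclimated to vehicle dosing, given compound orally once daily in 20% HPβCD for 5 or 28 days, n = 11/group. Body weight (to 0.1 g) and food intake from preweighed 3-3.5 g pellets (to 0.01 g) recorded daily; cumulative intake and % weight change at endpoint versus vehicle, ± SEM.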

For data set [14], the system named is Mus musculus. Nature of the data set: Change in body weight of C57BL/6N DIO mouse relative to control after 5 days at 10 mg/kg, po. Format: functional. The procedure, abridged: as §5
Data set [15] concerns Rattus norvegicus. The description is as §2. Format: ADME, organism-based, Plasma. Particulars: in vivo, 6 h. Also on record: time < 6 hr, dose 10 mg/kg, route oral.
Data set [16] relates to Mus musculus. Briefly: Reduction of cumulative food intake in C57BL/6N DIO mouse relative to control after 5 days at 10 mg/kg, po. Format: functional. The method in brief:
as §5

The nature of data set [17]: Half life in rat at 10 mg/kg, iv. In kind it is ADME, organism-based. Also on record: dose 10 mg/kg, route intravenous. Particulars: in vivo.
For data set [18], the system named is Rattus norvegicus. Nature of the data set: Volume of distribution in rat at 10 mg/kg, iv or po. Format: ADME, organism-based. The arrangement: dose 10 mg/kg, route oral. Particulars: in vivo.
In data set [19] the test system is Mus musculus. Briefly: Reduction of cumulative food intake in C57BL/6N DIO mouse relative to control after 28 days at 30 mg/kg, po. In kind it is functional. The procedure, abridged: as §5
In data set [20] the test system is Mus musculus. Nature of the data set: Change in body weight of C57BL/6N DIO mouse relative to control after 5 days at 30 mg/kg, po. Format: functional. The procedure, abridged: as §5
Data set [21] relates to Mus musculus. Briefly: Change in body weight of C57BL/6N DIO mouse relative to control after 28 days at 30 mg/kg, po. In kind it is functional. The procedure, abridged:
as §5

Data set [22] concerns Rattus norvegicus. Briefly: Bioavailability in rat at 10 mg/kg, iv or po. In kind it is ADME, organism-based. The conditions noted are these: in vivo.
The subject of data set [23] is Mus musculus. Nature of the data set: Reduction of cumulative food intake in C57BL/6N DIO mouse relative to control after 28 days at 10 mg/kg, po. In kind it is functional. The method in brief: as §5
Data set [24] deals with Mus musculus. Briefly: Change in body weight of C57BL/6N DIO mouse relative to control after 28 days at 10 mg/kg, po. In kind it is functional. The method in brief:
as §5

T1 sequence (Q99705 whole entry): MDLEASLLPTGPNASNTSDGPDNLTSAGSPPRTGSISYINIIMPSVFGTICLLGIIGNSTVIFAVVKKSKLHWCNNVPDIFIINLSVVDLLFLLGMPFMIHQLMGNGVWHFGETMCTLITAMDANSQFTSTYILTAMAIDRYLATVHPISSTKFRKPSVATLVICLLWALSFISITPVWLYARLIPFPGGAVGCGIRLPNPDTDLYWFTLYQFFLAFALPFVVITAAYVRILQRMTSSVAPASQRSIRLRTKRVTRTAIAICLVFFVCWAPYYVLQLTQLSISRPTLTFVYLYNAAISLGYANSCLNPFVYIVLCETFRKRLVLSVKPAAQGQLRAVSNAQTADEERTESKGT
Chain of Melanin-concentrating hormone receptor 1 (Mus musculus) (Q8JZL2 whole entry): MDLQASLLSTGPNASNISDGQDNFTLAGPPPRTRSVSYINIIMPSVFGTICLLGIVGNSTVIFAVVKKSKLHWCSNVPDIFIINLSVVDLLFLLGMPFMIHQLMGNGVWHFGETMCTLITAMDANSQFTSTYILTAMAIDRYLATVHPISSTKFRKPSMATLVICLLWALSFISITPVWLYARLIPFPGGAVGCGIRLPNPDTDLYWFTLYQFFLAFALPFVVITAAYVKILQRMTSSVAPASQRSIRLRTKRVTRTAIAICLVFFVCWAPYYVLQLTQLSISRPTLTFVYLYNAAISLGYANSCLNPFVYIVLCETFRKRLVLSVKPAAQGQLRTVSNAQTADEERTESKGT

As for `N#Cc1cccc([C@]23CC[C@@H](N(CCCCN4CCOCC4)C(=O)Nc4ccc(F)c(C(F)(F)F)c4)[C@H]2C3)c1` (relative stereo), in the data set with Mus musculus [1], the “Food intake (% of vehicle)” value is 88%. Also, the “Food intake (% of vehicle control)” value is 94.1% in the data set with Mus musculus [2] and 83.4% in the data set on Mus musculus [5]. The same molecule yielded an area under the curve AUC(0-t) at 6 h in data set [3] of 450 ng·h/mL. For the same molecule, the Ki in data set [4] was 2.5 nM. For the same molecule, the Activity in data set [6] was 64%.
Regarding `N#Cc1cccc([C@]23CC[C@@H](N(CCN4CC[C@H](O)C4)C(=O)Nc4ccc(F)c(C(F)(F)F)c4)C[C@H]2C3)c1`, in [7], the AUC(0-t) at 24 h worked out at 16.4 µM·h. Further, in data set [8], the Kb turned out to be 11 nM. Further, the outcome in the data set on Mus musculus [2] was Active. For the same molecule, the Kp at 6 h in data set [9] is 1.1. Moreover, affinity in data set [4] was put at a Ki of 15.1 nM. In addition, in data set [6], the Activity turned out to be 73%.
For the molecule `CN1CCN(CCCN(C(=O)Nc2ccc(F)c(C(F)(F)F)c2)[C@@H]2CC[C@]3(c4ccc(C#N)cc4)C[C@H]23)CC1` (relative stereo), the AUC with Rattus norvegicus [10] worked out at 3.9 µM·h; in the data set on Rattus norvegicus [15], 642 ng·h/mL. For the same molecule, in data set [11], the inhibition is above 65%. Besides, the Kb in [8] was determined as 1.9 nM. The Activity in data set [12] was 58%; with Mus musculus [13] it was 11.7 g; in the data set with Mus musculus [14], -2.26%; in the data set on Mus musculus [16], 14.9 g; in data set [6], 99%; in the data set on Mus musculus [19], 79.4 g. In addition, the Activity is on record as -6.04% in the data set with Mus musculus [20], -9.83% in the data set with Mus musculus [21], 87 g in the data set on Mus musculus [23] and -1.48% with Mus musculus [24]. The “Food intake (% of vehicle)” value in the data set with Mus musculus [1] came to 77.3%. In addition, the entries for the “Food intake (% of vehicle control)” value in the data set with Mus musculus [2] and in the data set with Mus musculus [5] were 78.1% and 76%, respectively. This molecule also showed a half-life in [17] of 4 h. Further, in the data set with Rattus norvegicus [18], the Vdss came to 5.6 L/kg. Further, the affinity in data set [4] corresponds to a Ki of 2.7 nM. Moreover, the F in the data set on Rattus norvegicus [22] turned out to be 27%.
Molecule `N#Cc1cccc([C@]23CC[C@@H](N(CCN4CC[C@@H](O)C4)C(=O)Nc4ccc(F)c(Cl)c4)[C@H]2C3)c1` (stereo in doubt; (+)-23c) registered an AUC with Rattus norvegicus [15] of 585 ng·h/mL. For the same molecule, affinity in data set [4] was put at a Ki of 13 nM.
For the molecule `N#Cc1cccc([C@]23CC[C@@H](N(CCN4CC[C@@H](O)C4)C(=O)Nc4ccc(F)c(Cl)c4)C[C@H]2C3)c1`, in data set [7], the AUC(0-t) at 24 h stood at 14 µM·h. In addition, the outcome in the data set on Mus musculus [2] was inactive. In addition, the Kp at 6 h in data set [9] was 0.7. Besides, in [6], the Activity came to 58%.
Turning to `CN1CCN(CCCN(C(=O)Nc2ccc(F)c(Cl)c2)[C@@H]2CC[C@]3(c4ccc(OC(F)(F)F)cc4)C[C@H]23)CC1` (relative stereo), the Activity in data set [12] was found to be 15%; in the data set with Mus musculus [1], 86.2%; in [6] it was 96%. Moreover, the “Food intake (% of vehicle control)” value with Mus musculus [2] is 85.9%; in the data set with Mus musculus [5] it was 80.5%. Moreover, in data set [3], the AUC(0-t) at 6 h was determined as 578 ng·h/mL.
As for `N#Cc1cccc([C@]23CC[C@@H](N(CCN4CC[C@@H](O)C4)C(=O)Nc4ccc(F)c(Cl)c4)[C@H]2C3)c1` (stereo in doubt; (-)-23d), the AUC in the data set with Rattus norvegicus [15] is 2404 ng·h/mL.
In the case of `N#Cc1cccc([C@]23CC[C@@H](N(CCCCN4CCCCC4)C(=O)Nc4ccc(F)c(C(F)(F)F)c4)[C@H]2C3)c1` (relative stereo), the “Food intake (% of vehicle)” value in the data set with Mus musculus [1] came out at 92%. In addition, the “Food intake (% of vehicle control)” value is reported as 102% in the data set on Mus musculus [2] and 101.1% in the data set with Mus musculus [5]. In addition, the AUC(0-t) at 6 h in [3] worked out at 1160 ng·h/mL. Moreover, in data set [6], the Activity worked out at 72%.
